Reference: ChEMBL document CHEMBL5257120 (Bioorg Med Chem, 2023)
Activity calls are given as the source filed them. The calls are words filed in the database; no cut-off is given here.

What was measured:
[1] = Cytotoxicity against african green monkey Vero cells incubated for 72 hrs by Sulphorhodamine assay; assay type: toxicity, cell-based; conditions: African green monkey (Chlorocebus sabaeus)
Homo sapiens = species: Homo sapiens; assay: Selectivity ratio, ratio of inhibition of HDAC in human HeLa nuclear extract assessed as residual activity to inhibition of human recombinant HDAC6 assessed as residual activity
Procedure, shortened: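 Compounds at 20 μM tested by fluorometric assay on HeLa nuclear extract (class I/II HDACs) and on human recombinant HDAC6. Residual activity is expressed relative to untreated control. Selectivity is the ratio of PanHDAC to HDAC6 residual activity: ≥7 high, 2.5–6.9 moderate, <2.5 low.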

Tubulin (Homo sapiens) = Tubulin (Homo sapiens) (UniProt P68371+Q9H4B7+P0DPH7+P68366+Q13509+Q71U36+P04350+Q3ZCM7+P07437+P68363+Q9BQE3+Q6PEY2+Q13885+Q9BVA1+Q9BUF5); assay: Induction of microtubule stabilization (unknown origin) at 0.2 to 5 uM; assay type: protein-complex assay; conditions: dose 0.2-5 µM
[2] = Antiinflammatory activity in mouse peritoneal macrophage assessed as reduction in LPS-induced TNFalpha production at 1 ug/ml; assay type: functional; conditions: dose 1 µg/ml
[3] = Antiinflammatory activity in mouse peritoneal macrophage assessed as reduction in LPS-induced IL6 production at 1 ug/ml; assay type: functional; conditions: dose 1 µg/ml
[4] = Antiinflammatory activity in mouse peritoneal macrophage assessed as reduction in LPS-induced IL6 production at 10 ug/ml; assay type: functional; conditions: dose 10 µg/ml
[5] = Toxicity in Swiss albino mouse assessed as change in body weight at 300 mg/kg, po administered for 7 days (reference value: 29.35 +/- 0.57 g); assay type: organism-based; conditions: in vivo, 168 h, time 7 day
[6] = Toxicity in Swiss albino mouse assessed as haemoglobin level at 300 mg/kg, po administered for 7 days (reference value: 15.66 +/- 0.80 g/dl); assay type: organism-based; conditions: in vivo, 168 h, time 7 day
[7] = Toxicity in Swiss albino mouse assessed as RBC level at 5 mg/kg, po administered for 7 days (reference value: 7.13 +/- 0.40 million/mm3); assay type: organism-based, Erythrocyte; conditions: in vivo, 168 h, time 7 day
Procedure, shortened: (§1)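 Single acute oral dose (5, 50, 300 or 1000 mg/kg) given to Swiss albino mice, n = 6, with 7-day observation. At the end, haematological and serum biochemical parameters were measured. Compared with untreated controls; mean ± SE, ANOVA, p < 0.05.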

[8] = Toxicity in Swiss albino mouse assessed as RBC level at 50 mg/kg, po administered for 7 days (reference value: 7.13 +/- 0.40 million/mm3); assay type: organism-based, Erythrocyte; conditions: in vivo, 168 h, time 7 day; procedure, shortened: as §1
[9] = Toxicity in Swiss albino mouse assessed as RBC level at 300 mg/kg, po administered for 7 days (reference value: 7.13 +/- 0.40 million/mm3); assay type: organism-based, Erythrocyte; conditions: in vivo, 168 h, time 7 day; procedure, shortened: as §1
[10] = Toxicity in Swiss albino mouse assessed as WBC level at 5 mg/kg, po administered for 7 days (reference value: 5.29 +/- 0.51 10^3/mm3); assay type: organism-based; conditions: in vivo, 168 h, time 7 day
[11] = Toxicity in Swiss albino mouse assessed as WBC level at 1000 mg/kg, po administered for 7 days (reference value: 5.29 +/- 0.51 10^3/mm3); assay type: organism-based; conditions: in vivo, 168 h, time 7 day; procedure, shortened: as §1
[12] = Hepatotoxicity in Swiss albino mouse assessed as alkaline phosphatase level at 5 mg/kg, po administered for 7 days (reference value: 260.10 +/- 26.76 U/L); assay type: toxicity, organism-based; conditions: in vivo, 168 h, time 7 day; procedure, shortened: as §1
[13] = Hepatotoxicity in Swiss albino mouse assessed as alkaline phosphatase level at 300 mg/kg, po administered for 7 days (reference value: 260.10 +/- 26.76 U/L); assay type: toxicity, organism-based; conditions: in vivo, 168 h, time 7 day; procedure, shortened: as §1
[14] = Hepatotoxicity in Swiss albino mouse assessed as SGOT level at 50 mg/kg, po administered for 7 days (reference value: 31.51 +/- 6.31 U/L); assay type: toxicity, organism-based; conditions: in vivo, 168 h, time 7 day; procedure, shortened: as §1
[15] = Hepatotoxicity in Swiss albino mouse assessed as SGOT level at 300 mg/kg, po administered for 7 days (reference value: 31.51 +/- 6.31 U/L); assay type: toxicity, organism-based; conditions: in vivo, 168 h, time 7 day; procedure, shortened: as §1
[16] = Hepatotoxicity in Swiss albino mouse assessed as SGOT level at 1000 mg/kg, po administered for 7 days (reference value: 31.51 +/- 6.31 U/L); assay type: toxicity, organism-based; conditions: in vivo, 168 h, time 7 day; procedure, shortened: as §1
[17] = Hepatotoxicity in Swiss albino mouse assessed as SGPT level at 5 mg/kg, po administered for 7 days (reference value: 17.01 +/- 2.33 U/L); assay type: toxicity, organism-based; conditions: in vivo, 168 h, time 7 day; procedure, shortened: as §1
[18] = Hepatotoxicity in Swiss albino mouse assessed as SGPT level at 300 mg/kg, po administered for 7 days (reference value: 17.01 +/- 2.33 U/L); assay type: toxicity, organism-based; conditions: in vivo, 168 h, time 7 day; procedure, shortened: as §1
[19] = Hepatotoxicity in Swiss albino mouse assessed as albumin level at 5 mg/kg, po administered for 7 days (reference value: 4.12 +/- 0.17 g/dl); assay type: toxicity, organism-based; conditions: in vivo, 168 h, time 7 day; procedure, shortened: as §1
[20] = Hepatotoxicity in Swiss albino mouse assessed as albumin level at 300 mg/kg, po administered for 7 days (reference value: 4.12 +/- 0.17 g/dl); assay type: toxicity, organism-based; conditions: in vivo, 168 h, time 7 day; procedure, shortened: as §1
[21] = Hepatotoxicity in Swiss albino mouse assessed as albumin level at 1000 mg/kg, po administered for 7 days (reference value: 4.12 +/- 0.17 g/dl); assay type: toxicity, organism-based; conditions: in vivo, 168 h, time 7 day; procedure, shortened: as §1
[22] = Hepatotoxicity in Swiss albino mouse assessed as serum protein level at 50 mg/kg, po administered for 7 days (reference value: 5.73 +/- 0.21 mg/ml); assay type: toxicity, organism-based; conditions: in vivo, 168 h, time 7 day; procedure, shortened: as §1
[23] = Renal toxicity in Swiss albino mouse assessed as creatinine level at 300 mg/kg, po administered for 7 days (reference value: 0.76 +/- 0.06 mg/dl); assay type: organism-based; conditions: in vivo, 168 h, time 7 day; procedure, shortened: as §1
[24] = Toxicity in Swiss albino mouse assessed as cholesterol level at 5 mg/kg, po administered for 7 days (reference value: 140.17 +/- 3.76 mg/dl); assay type: organism-based; conditions: in vivo, 168 h, time 7 day
[25] = Toxicity in Swiss albino mouse assessed as cholesterol level at 50 mg/kg, po administered for 7 days (reference value: 140.17 +/- 3.76 mg/dl); assay type: organism-based; conditions: in vivo, 168 h, time 7 day
[26] = Toxicity in Swiss albino mouse assessed as triglyceride level at 5 mg/kg, po administered for 7 days (reference value: 136.88 +/- 3.12 mg/dl); assay type: organism-based; conditions: in vivo, 168 h, time 7 day
[27] = Toxicity in Swiss albino mouse assessed as triglyceride level at 50 mg/kg, po administered for 7 days (reference value: 136.88 +/- 3.12 mg/dl); assay type: organism-based; conditions: in vivo, 168 h, time 7 day
[28] = Toxicity in Swiss albino mouse assessed as triglyceride level at 1000 mg/kg, po administered for 7 days (reference value: 136.88 +/- 3.12 mg/dl); assay type: organism-based; conditions: in vivo, 168 h, time 7 day
[29] = Toxicity in Swiss albino mouse assessed as change in absolute spleen weight at 5 to 1000 mg/kg, po administered for 7 days; assay type: organism-based; conditions: in vivo, 168 h, dose 5-1000 mg/kg, time 7 day
[30] = Toxicity in Swiss albino mouse assessed as change in absolute heart weight at 5 to 1000 mg/kg, po administered for 7 days; assay type: organism-based; conditions: in vivo, 168 h, dose 5-1000 mg/kg, time 7 day
[31] = Toxicity in Swiss albino mouse assessed as change in relative kidney weight at 5 to 1000 mg/kg, po administered for 7 days; assay type: organism-based; conditions: in vivo, 168 h, dose 5-1000 mg/kg, time 7 day
[32] = Toxicity in Swiss albino mouse assessed as mortality at 5 to 1000 mg/kg, po administered for 7 days; assay type: organism-based; conditions: in vivo, 168 h, dose 5-1000 mg/kg, time 7 day

Structure (SMILES): COc1cc(C2/C(=C/c3ccc(/C=C/C(=O)NO)cc3)C(=O)c3cc(OC)c(OC)c(OC)c32)cc(OC)c1OC (centres undefined)
- IC50 at 72 h [1]: 100 µM
- Ratio (Homo sapiens): < 0.5
- Activity (Tubulin (Homo sapiens)): Active
- Activity [2]: 1019.21 pg/mL
- Activity [3]: 2617.2 pg/mL
- Activity [4]: 2199.42 pg/mL
- Activity [5]: 30.22 g
- Activity [6]: 16.77 g/dL
- Activity [7]: 8.96 million/mm3
- Activity [8]: 8.82 million/mm3
- Activity [9]: 8.48 million/mm3
- Activity [10]: 5.01 10^3/mm3
- Activity [11]: 4.73 10^3/mm3
- Activity [12]: 221.34 U/L
- Activity [13]: 238.88 U/L
- Activity [14]: 33.67 U/L
- Activity [15]: 29.93 U/L
- Activity [16]: 33.4 U/L
- Activity [17]: 16.79 U/L
- Activity [18]: 17.95 U/L
- Activity [19]: 4.34 g/dL
- Activity [20]: 4.46 g/dL
- Activity [21]: 4.53 g/dL
- Activity [22]: 5.64 mg/mL
- Activity [23]: 0.64 mg/dL
- Activity [24]: 162.42 mg/dL
- Activity [25]: 157.99 mg/dL
- Activity [26]: 146.79 mg/dL
- Activity [27]: 129.78 mg/dL
- Activity [28]: 130.21 mg/dL
- Activity [29]: Non-Toxic
- Activity [30]: Non-Toxic
- Activity [31]: Non-Toxic
- Activity [32]: Non-Toxic
